pKi: −log10 of the molar value.

In this assay the target is T1, C-C chemokine receptor type 3 (Homo sapiens, UniProt P51677).
T1 sequence (P51677 whole entry): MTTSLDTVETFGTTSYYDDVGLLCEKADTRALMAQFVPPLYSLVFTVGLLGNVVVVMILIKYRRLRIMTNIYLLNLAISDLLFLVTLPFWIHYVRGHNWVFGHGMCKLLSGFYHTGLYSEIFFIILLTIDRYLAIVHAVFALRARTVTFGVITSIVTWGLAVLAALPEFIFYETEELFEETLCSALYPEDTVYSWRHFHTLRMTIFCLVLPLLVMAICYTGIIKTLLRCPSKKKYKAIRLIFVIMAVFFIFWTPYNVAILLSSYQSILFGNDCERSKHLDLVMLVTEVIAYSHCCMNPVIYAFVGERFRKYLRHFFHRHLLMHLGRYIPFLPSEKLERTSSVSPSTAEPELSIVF
Put plainly: Binding affinity measured for human C-C chemokine receptor type 3 expressed on human K562 cell membrane. The class given is cell membranes. The gist of the method:
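Membranes from K562 cells transfected with human CCR3 (disrupted by nitrogen decompression, spun 40,000g, 4 °C, 1 h), 0.5–5 µg protein/well. SPA with WGA-coated PVT beads and 125I-rh eotaxin-1. Compounds added as DMSO dilutions, incubated 2 h. Buffer: 25 mM HEPES, 25 mM MgCl2, 1 mM CaCl2, 0.1% BSA. Unlabelled rh eotaxin defined nonspecific binding. Ki obtained by iterative mass-action fitting.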
As for `Clc1ccc(/C=C2\CCN3Cc4ccccc4N=C23)cc1Cl`, the pKi (commonly −log10 of the Ki, conventionally taken in molar units) is 6.14.

Compound `C(=C1/CCN2Cc3ccccc3N=C12)/c1ccccc1-c1ccccc1` gave a pKi of 5.54. As to `Clc1ccc(/C=C2\CCN3Cc4ccccc4N=C23)c(Cl)c1`, the pKi was 5.77. The value for `CCc1ccccc1/C=C1\CCn2c1nc1ccccc1c2=N` was 6.44; that for `Clc1ccccc1/C=C1\CCN2Cc3ccccc3N=C12` was 6.96. The value for `N#C/N=c1/c2ccccc2nc2n1CC/C2=C\c1ccccc1Br` was 5.21. `N=c1c2cccnc2nc2n1CC/C2=C\c1ccccc1Br` showed a pKi of 6.09.

Turning to `CN(C)c1ccc(/C=C2\CCN3Cc4ccccc4N=C23)c(Cl)c1`, the pKi was 5.85. This pKi lies 0.24 log units lower than the previous one.

`Fc1ccccc1/C=C1\CCN2Cc3ccccc3N=C12` had a pKi of 5.85. `Brc1ccccc1/C=C1\CCN2Cc3ccccc3N=C12` had a pKi of 7.05. The value for `COc1ccc(/C=C2\CCn3c2nc2ccccc2c3=N)cc1` was 5.41. With `N=c1c2ccccc2nc2n1CC/C2=C\c1ccccc1Cl` the figure was 7.46. `Clc1cccc(Cl)c1/C=C1\CCN2Cc3ccccc3N=C12` gave a pKi of 5.74. This pKi lies 1.72 log units lower than the previous one. Compound `N=c1c2c(C3CC3)csc2nc2n1CC/C2=C\c1ccccc1Br` had a pKi of 6.54. The compound `N=c1c2c3c(sc2nc2n1CC/C2=C\c1ccccc1Br)CCCC3` gave a pKi of 6.46.

In turn, `N=c1c2ccccc2nc2n1CC/C2=C\c1ccccc1I` showed a pKi of 7.12.

Turning to `Cc1sc2nc3n(c(=N)c2c1C)CC/C3=C\c1ccccc1Br`, the pKi was 6.59. In turn, `CCCCC1C/C(=C\c2ccccc2Br)C2=Nc3ccccc3CN21` (stereo unspecified) showed a pKi of 6.60. This pKi and that of the compound before are within 0.2 log units of each other. The value for `N=c1c2ccsc2nc2n1CC/C2=C\c1ccccc1Br` was 7.55. `N=c1c2nc[nH]c2nc2n1CC/C2=C\c1ccccc1Br` gave a pKi of 6.08. Compared with the last compound, the pKi is 1.47 log units lower.

`N=c1c2ccccc2nc2n1CC/C2=C\c1ccccc1Br`: the pKi was 7.55. `FC(F)(F)c1ccccc1/C=C1\CCN2Cc3ccccc3N=C12`: the pKi was 5.80. Turning to `CC(C)(C)c1csc2nc3n(c(=N)c12)CC/C3=C\c1ccccc1Br`, the pKi is 5.92.

With `CCC1C/C(=C\c2ccccc2Cl)C2=Nc3ccccc3CN21` (stereo unspecified), the pKi is 6.85. With `FC(F)(F)Oc1ccccc1/C=C1\CCN2Cc3ccccc3N=C12` the figure was 5.49.

For `CCOc1ccccc1/C=C1\CCN2Cc3ccccc3N=C12`, the pKi is 5.35. With `CCc1ccccc1/C=C1\CCN2Cc3ccccc3N=C12` the figure was 5.85. In turn, `Cc1oc2nc3n(c(=N)c2c1C)CC/C3=C\c1ccccc1Br` had a pKi of 6.57.

Turning to `Fc1ccc(/C=C2\CCN3Cc4ccccc4N=C23)c(Cl)c1`, the pKi is 6.03. Compared with the last compound, the pKi is 0.54 log units lower. `Fc1ccc(C2C/C(=C\c3ccccc3Br)C3=Nc4ccccc4CN32)cc1` (stereo unspecified) gave a pKi of 5.10. For the compound `C/N=c1/c2ccccc2nc2n1CC/C2=C\c1ccccc1Br`, the pKi is 6.51.

Source of the values: ChEMBL document CHEMBL1144285, “Pyrrolidinohydroquinazolines--a novel class of CCR3 modulators” (Bioorg Med Chem Lett, 2005).
